Assay [1] is filed under the species Mus musculus. In words: Effect of compound on mice bearing the L1210 Leukemia expressed as T/C percent treated/control)-dose 10x2 mg/ kg. The assay is classed as functional.
The species entered for assay [2] is Mus musculus. In words: Average survival days at the dose 20 mg/ kg in mice bearing the L1210 Leukemia.
Assay [3] is filed under the species Mus musculus. In words: Average change in body weight from onset to termination of therapy in mice bearing the L1210 Leukemia(dose 10x2 mg/ kg ). In kind it is functional. Put shortly:
(§1)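 Female CD2F1 mice carried implanted L1210 leukemia. Drug was given ip in suspension twice daily for 6 consecutive days, beginning 24 h after implantation, with 5–10 mice per group. The value is the average percent body-weight change from onset to termination of therapy.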

Assay [4] is filed under the species Mus musculus. In words: Effect of compound on mice bearing the L1210 Leukemia expressed as T/C percent treated/control)-dose 15x2 mg/ kg. In kind it is functional.
The species entered for assay [5] is Mus musculus. In words: Average survival days at the dose 20x2 mg/ kg in mice bearing the L1210 Leukemia. The assay is classed as functional. Put shortly: (§2)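 CD2F1 female mice with implanted L1210 leukemia; each compound given ip as a suspension, twice daily for 6 consecutive days, starting 24 h after tumor implantation; 5-10 mice per group. Read-out is mean survival time, counting only mice dying before day 60. Body weight change is recorded from onset to end of therapy.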

The species named for assay [6] is Mus musculus. In words: Average change in body weight from onset to termination of therapy in mice bearing the L1210 Leukemia(dose 30x2 mg/ kg ). In kind it is functional. Put shortly: as §1
The species entered for assay [7] is Mus musculus. In words: Average survival days at the dose 15x2 mg/ kg in mice bearing the L1210 Leukemia. In kind it is functional. An outline of the steps:
as §2

The species named for assay [8] is Mus musculus. In words: Average change in body weight from onset to termination of therapy in mice bearing the L1210 Leukemia(dose 20x2 mg/ kg ). The assay is classed as functional. An outline of the steps: as §1
The species named for assay [9] is Mus musculus. In words: Average survival days at the dose 10x2 mg/ kg in mice bearing the L1210 Leukemia. The assay is classed as functional. Put shortly: as §2
The species named for assay [10] is Mus musculus. In words: Effect of compound on mice bearing the L1210 Leukemia expressed as T/C percent treated/control)-dose 30x2 mg/ kg. The assay is classed as functional.
Assay [11] is filed under the species Mus musculus. In words: Effect of compound on mice bearing the L1210 Leukemia expressed as T/C percent treated/control)-dose 20 mg/ kg. The assay is classed as functional. To be noted: at 20 mg/kg.
For assay [12], the species on record is Mus musculus. In words: Average change in body weight from onset to termination of therapy in mice bearing the L1210 Leukemia(dose 15x2 mg/ kg ). The assay is classed as functional. Put shortly:
as §1

For assay [13], the species on record is Mus musculus. In words: Effect of compound on mice bearing the L1210 Leukemia expressed as T/C percent treated/control)-dose 20x2 mg/ kg. The assay is classed as functional.
Assay [14] is filed under the species Mus musculus. In words: Average survival days at the dose 30x2 mg/ kg in mice bearing the L1210 Leukemia. In kind it is functional. An outline of the steps: as §2
The species entered for assay [15] is Mus musculus. In words: Average change in body weight from onset to termination of therapy in mice bearing the L1210 Leukemia(dose 20 mg/ kg ). The assay is classed as functional. To be noted: at 20 mg/kg. An outline of the steps:
(§3)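 L1210 leukemia in CD2F1 mice. Drug was given ip as a suspension once daily for 6 consecutive days, starting 24 h after tumor implantation, with 5–10 mice per group. The value is the average body-weight change from onset to termination of therapy, in percent.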

For assay [16], the species on record is Mus musculus. In words: Effect of compound on mice bearing the L1210 Leukemia expressed as T/C percent treated/control)-dose 40 mg/ kg. In kind it is functional. To be noted: at 40 mg/kg.
For assay [17], the species on record is Mus musculus. In words: Average change in body weight from onset to termination of therapy in mice bearing the L1210 Leukemia(dose 40 mg/ kg ). In kind it is functional. Particulars: at 40 mg/kg. An outline of the steps: as §3
Assay [18] is filed under the species Mus musculus. In words: Average survival days at the dose 40 mg/ kg in mice bearing the L1210 Leukemia. In kind it is functional.
The subject of assay [19] is Mus musculus. In words: Effect of compound on mice bearing the L1210 Leukemia expressed as T/C percent treated/control)-dose 10 mg/kg. The assay is classed as functional.
The species named for assay [20] is Mus musculus. In words: Effect of compound on mice bearing the L1210 Leukemia expressed as T/C percent treated/control)-dose 40x2 mg/ kg. The assay is classed as functional.
For assay [21], the species on record is Mus musculus. In words: Average survival days at the dose 40x2 mg/ kg in mice bearing the L1210 Leukemia. The assay is classed as functional. An outline of the steps:
as §2

For assay [22], the species on record is Mus musculus. In words: Average change in body weight from onset to termination of therapy in mice bearing the L1210 Leukemia(dose 60 mg/ kg ). In kind it is functional. To be noted: at 60 mg/kg. Put shortly:
as §3

The species named for assay [23] is Mus musculus. In words: Effect of compound on mice bearing the L1210 Leukemia expressed as T/C percent treated/control)-dose 60 mg/ kg. The assay is classed as functional. To be noted: at 60 mg/kg.
The species named for assay [24] is Mus musculus. In words: Average change in body weight from onset to termination of therapy in mice bearing the L1210 Leukemia(dose 40x2 mg/ kg ). The assay is classed as functional. An outline of the steps: as §1
For assay [25], the species on record is Mus musculus. In words: Average survival days at the dose 60 mg/ kg in mice bearing the L1210 Leukemia.
For assay [26], the species on record is Mus musculus. In words: Average change in body weight from onset to termination of therapy in mice bearing the L1210 Leukemia(dose 10 mg/ kg ). In kind it is functional. Particulars: at 10 mg/kg. Put shortly: as §3

Regarding `N/C(S)=N/N=C/c1ccc(N)cn1`, the T/C in assay [1] is 232%; in assay [4], 221%; in assay [10], 91%; in [11], 140%; in assay [13] it was 185%. For the same molecule, the Average survival in assay [2] was determined as 11 days; in assay [5], 14 days; in assay [7], 16.8 days; in [9], 17.6 days; in assay [14], 6.9 days. For the same molecule, the “Average change in body weight” value is on record as -3.8% in assay [3]; -16% in assay [6]; -12.3% in assay [8]; -7.7% in [12]; -2.8% in assay [15].
As to `NC(=S)N/N=C/c1ncccc1N` [TRIAPINE], the T/C in assay [16] was determined as 187%; in [1], 246%; in assay [4] it was 262%; in assay [10], 96%; in [13], 192%. Besides, the “Average change in body weight” value in assay [17] is reported as -5.9%; in assay [3] it was -6.4%; in assay [6], -12.8%; in assay [8], -12.4%; in assay [12], -3.3%. In addition, the Average survival is 14.6 days in assay [5]; 19.8 days in assay [7]; 14.6 days in [18]; 18.7 days in assay [9]; 7.3 days in [14].
With `N/C(S)=N/N=C/c1ccc(O)cn1`, the “Average change in body weight” value in assay [17] is 2%. The same molecule yielded an Average survival in [18] of 10.4 days. The molecule also yielded a T/C in [19] of 133%.
As for `Cc1ccnc(/C=N/N=C(/N)S)c1N`, the T/C in [20] turned out to be 255%; in assay [1], 195%; in assay [23], 190%; in assay [10] it was 232%; in assay [13] it was 222%. The “Average change in body weight” value is given as 1.4% in assay [3]; -2.4% in assay [6]; -3.8% in [8]; 2% in assay [22]; -8.1% in assay [24]. For the same molecule, the Average survival stood at 19.4 days in assay [21]; 16.9 days in assay [5]; 14.8 days in assay [9]; 14.9 days in assay [25]; 17.6 days in assay [14].
For `Cc1cc(/C=N/N=C(/N)S)ncc1NO`, the “Average change in body weight” value in assay [26] is -2.7%. Further, the Average survival in [18] amounted to 10.6 days. This molecule also returned a T/C in [19] of 136%.
In the case of `Cc1cc(/C=N/N=C(/N)S)ncc1N`, the T/C in assay [1] worked out at 245%; in [4] it was 276%; in [10], 190%; in assay [11] it was 138%; in assay [13], 236%. The “Average change in body weight” value is listed as 1.4% in assay [3]; -12.4% in [6]; -12.1% in assay [8]; -7.1% in assay [12]; -7% in assay [15]. The Average survival in assay [5] was 17.9 days; in assay [7], 21 days; in assay [18] it was 10.8 days; in assay [9] it was 18.6 days; in assay [14] it was 14.4 days.

Broadly, the T/C is the result in the treated group divided by that in the control group, in per cent.

The record behind these values is ChEMBL document CHEMBL1125305, “Synthesis and antitumor activity of amino derivatives of pyridine-2-carboxaldehyde thiosemicarbazone” (1992).
